The target in assay [1] is DNA topoisomerase 2-alpha (Homo sapiens) (UniProt P11388). The assay can be described thus: Induction of poisoning activity in human recombinant DNA topoisomerase 2alpha assessed as enhancement of in relaxation of supercoiled plasmid substrate DNA at 100 uM after 30 mins by agarose gel electrophoresis. Put shortly:
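For topo IIα cleavage, 0.25 µg supercoiled pRYG was incubated with 4 units of human topoisomerase IIα (p170) in Tris buffer with 2 mM ATP and 10 mM MgCl2 for 30 min at 37 °C. Workup was SDS stop, proteinase K, extraction and agarose electrophoresis. Poisoning was judged by appearance of a linear DNA band.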

In assay [2] the test system is HepG2. The experiment in a line: Cytotoxicity against human HepG2 cells assessed as cell viability at 100 uM after 72 hrs by MTS assay. The settings on record: HepG2, 72 h. (Tetrazolium dyes change colour on reduction, which living cells bring about.)
Assay [3] deals with MCF7. The assay can be described thus: Cytotoxicity against human MCF7 cells assessed as cell viability at 100 uM after 72 hrs by MTS assay. The note with it: MCF7, 72 h.
The target of assay [4] is T1, DNA topoisomerase 1 (Homo sapiens) (UniProt P11387).
T1 sequence (whole entry): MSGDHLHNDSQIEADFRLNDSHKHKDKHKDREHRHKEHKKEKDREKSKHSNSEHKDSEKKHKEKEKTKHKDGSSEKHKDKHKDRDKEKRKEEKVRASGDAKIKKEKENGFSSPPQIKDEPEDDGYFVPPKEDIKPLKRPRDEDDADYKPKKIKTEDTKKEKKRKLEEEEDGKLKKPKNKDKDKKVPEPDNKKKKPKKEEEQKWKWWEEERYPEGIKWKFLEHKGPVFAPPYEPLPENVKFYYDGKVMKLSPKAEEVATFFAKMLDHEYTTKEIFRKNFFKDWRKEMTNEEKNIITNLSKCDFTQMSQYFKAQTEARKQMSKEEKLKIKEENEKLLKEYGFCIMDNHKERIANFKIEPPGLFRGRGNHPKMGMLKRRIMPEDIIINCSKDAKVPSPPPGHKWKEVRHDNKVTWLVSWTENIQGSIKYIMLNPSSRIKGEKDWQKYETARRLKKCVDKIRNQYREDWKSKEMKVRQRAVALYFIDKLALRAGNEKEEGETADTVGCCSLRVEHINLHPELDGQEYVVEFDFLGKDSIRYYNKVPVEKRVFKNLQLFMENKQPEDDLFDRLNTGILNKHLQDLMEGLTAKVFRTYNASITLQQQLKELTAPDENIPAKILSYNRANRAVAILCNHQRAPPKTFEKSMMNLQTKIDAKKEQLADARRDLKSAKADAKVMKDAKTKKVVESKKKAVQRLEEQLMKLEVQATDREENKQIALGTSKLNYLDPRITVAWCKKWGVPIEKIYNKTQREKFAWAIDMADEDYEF
The assay can be described thus: Induction of poisoning activity in human recombinant DNA topoisomerase 1 assessed as enhancement of in relaxation of supercoiled plasmid substrate DNA at 100 uM after 30 mins by agarose gel electrophoresis. Put shortly: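 In the topo I cleavage (poison) assay, the relaxation format was used with 6 units of enzyme for 30 min at 37 °C. Reactions were stopped with SDS, digested with proteinase K and CIA-extracted. DNA was run on 1% agarose with and without ethidium bromide. Poisoning was scored by the presence of the nicked open-circular band, referenced to camptothecin.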

Assay [5] relates to HT-29. The assay can be described thus: Cytotoxicity against human HT-29 cells assessed as cell viability at 100 uM after 72 hrs by MTS assay. The settings on record: HT-29, 72 h.
The subject of the next assay is Nucleic Acid. The assay can be described thus: Binding affinity to DNA by ethidium bromide staining-based FID assay. Also on record: concentration or dose not given beside the values.
Assay [6] relates to HepG2. The assay can be described thus: Cytotoxicity against human HepG2 cells at 25 uM after 72 hrs by MTS assay.
The nature of assay [7]: Cytotoxicity against human CRL7761 cells after 3 days by MTS assay. The class given is cell-based. The settings on record: 72 h. Put shortly:
(§1)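 Non-tumour cells were CRL-7761 human skin, Vero monkey kidney (DMEM high glucose, 5% FBS, 10 mM HEPES) and NIH/3T3 mouse (DMEM, 10% calf serum). Cells were seeded, left 24 h, then switched to serum-free DMEM-F12 with albumin, transferrin and insulin, with or without compound. Exposure was 3 days at 37 °C.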

Assay [8] in a line: Cytotoxicity against mouse NIH/3T3 cells after 3 days by MTS assay. In kind it is cell-based. The note with it: NIH3T3, 72 h. The method, boiled down:
as §1

The next assay deals with Vero. The assay can be described thus: Cytotoxicity against african green monkey Vero cells after 3 days by MTS assay. The class given is cell-based. The settings on record: Chlorocebus sabaeus, 72 h. The method, boiled down: as §1
The test system of assay [9] is HepG2. The experiment in a line: Cytotoxicity against human HepG2 cells assessed as cell viability at 25 uM after 24 hrs by MTS assay. The note with it: HepG2, 24 h, read-out: Activity. In kind it is functional.
For assay [10], the target named is DNA topoisomerase 2-alpha (Homo sapiens) (UniProt P11388). The experiment in a line: Inhibition of human recombinant DNA topoisomerase 2alpha-mediated DNA cleavage assessed as decrease in relaxation of supercoiled plasmid substrate DNA at 100 uM after 30 mins by agarose gel electrophoresis.
The test system of assay [11] is MCF7. The experiment in a line: Cytotoxicity against human MCF7 cells assessed as cell viability at 25 uM after 72 hrs by MTS assay. The settings on record: MCF7, 72 h.
For assay [12], the system named is HT-29. The experiment in a line: Cytotoxicity against human HT-29 cells assessed as cell viability at 25 uM after 72 hrs by MTS assay. The settings on record: HT-29, 72 h.
For assay [13], the target named is DNA topoisomerase 2-alpha (Homo sapiens) (UniProt P11388). The experiment in a line: Inhibition of human recombinant DNA topoisomerase 2alpha-mediated DNA cleavage assessed as decrease in relaxation of supercoiled plasmid substrate DNA at 40 uM after 30 mins by agarose gel electrophoresis.
In assay [14] the test system is MCF7. The experiment in a line: Cytotoxicity against human MCF7 cells at 25 uM after 72 hrs by MTS assay.
Assay [15] concerns HT-29. The experiment in a line: Cytotoxicity against human HT-29 cells at 25 uM after 72 hrs by MTS assay.
The test system of assay [16] is HepG2. The experiment in a line: Cytotoxicity against human HepG2 cells after 72 hrs by MTS assay. The settings on record: HepG2, 72 h.
In assay [17] the test system is MCF7. The assay can be described thus: Cytotoxicity against human MCF7 cells after 72 hrs by MTS assay. The note with it: MCF7, 72 h.
In assay [18] the test system is HT-29. The experiment in a line: Cytotoxicity against human HT-29 cells after 72 hrs by MTS assay. The note with it: HT-29, 72 h.
Assay [19] addresses DNA topoisomerase 2-alpha (Homo sapiens) (UniProt P11388). The assay can be described thus: Inhibition of human recombinant DNA topoisomerase 2alpha-mediated DNA cleavage assessed as decrease in relaxation of supercoiled plasmid substrate DNA at 20 uM after 30 mins by agarose gel electrophoresis.
The target in assay [20] is T1, DNA topoisomerase 1 (Homo sapiens). The assay can be described thus: Inhibition of human recombinant DNA topoisomerase 1-mediated DNA cleavage assessed as decrease in relaxation of supercoiled plasmid substrate DNA at 100 uM after 30 mins by agarose gel electrophoresis.
Assay [21] shares this target. The experiment in a line: Inhibition of human recombinant DNA topoisomerase 1-mediated DNA cleavage assessed as decrease in relaxation of supercoiled plasmid substrate DNA at 40 uM after 30 mins by agarose gel electrophoresis.

A word on the IC50: it is the concentration needed to halve the response being measured. The inhibition is the change of the read-out against control, counted positive when it falls.

SMILES strings stand for the structures. Active and inactive are the calls of the source. The rule behind the calls is not given here.

Sequence of DNA topoisomerase 2-alpha (Homo sapiens) (P11388 whole entry): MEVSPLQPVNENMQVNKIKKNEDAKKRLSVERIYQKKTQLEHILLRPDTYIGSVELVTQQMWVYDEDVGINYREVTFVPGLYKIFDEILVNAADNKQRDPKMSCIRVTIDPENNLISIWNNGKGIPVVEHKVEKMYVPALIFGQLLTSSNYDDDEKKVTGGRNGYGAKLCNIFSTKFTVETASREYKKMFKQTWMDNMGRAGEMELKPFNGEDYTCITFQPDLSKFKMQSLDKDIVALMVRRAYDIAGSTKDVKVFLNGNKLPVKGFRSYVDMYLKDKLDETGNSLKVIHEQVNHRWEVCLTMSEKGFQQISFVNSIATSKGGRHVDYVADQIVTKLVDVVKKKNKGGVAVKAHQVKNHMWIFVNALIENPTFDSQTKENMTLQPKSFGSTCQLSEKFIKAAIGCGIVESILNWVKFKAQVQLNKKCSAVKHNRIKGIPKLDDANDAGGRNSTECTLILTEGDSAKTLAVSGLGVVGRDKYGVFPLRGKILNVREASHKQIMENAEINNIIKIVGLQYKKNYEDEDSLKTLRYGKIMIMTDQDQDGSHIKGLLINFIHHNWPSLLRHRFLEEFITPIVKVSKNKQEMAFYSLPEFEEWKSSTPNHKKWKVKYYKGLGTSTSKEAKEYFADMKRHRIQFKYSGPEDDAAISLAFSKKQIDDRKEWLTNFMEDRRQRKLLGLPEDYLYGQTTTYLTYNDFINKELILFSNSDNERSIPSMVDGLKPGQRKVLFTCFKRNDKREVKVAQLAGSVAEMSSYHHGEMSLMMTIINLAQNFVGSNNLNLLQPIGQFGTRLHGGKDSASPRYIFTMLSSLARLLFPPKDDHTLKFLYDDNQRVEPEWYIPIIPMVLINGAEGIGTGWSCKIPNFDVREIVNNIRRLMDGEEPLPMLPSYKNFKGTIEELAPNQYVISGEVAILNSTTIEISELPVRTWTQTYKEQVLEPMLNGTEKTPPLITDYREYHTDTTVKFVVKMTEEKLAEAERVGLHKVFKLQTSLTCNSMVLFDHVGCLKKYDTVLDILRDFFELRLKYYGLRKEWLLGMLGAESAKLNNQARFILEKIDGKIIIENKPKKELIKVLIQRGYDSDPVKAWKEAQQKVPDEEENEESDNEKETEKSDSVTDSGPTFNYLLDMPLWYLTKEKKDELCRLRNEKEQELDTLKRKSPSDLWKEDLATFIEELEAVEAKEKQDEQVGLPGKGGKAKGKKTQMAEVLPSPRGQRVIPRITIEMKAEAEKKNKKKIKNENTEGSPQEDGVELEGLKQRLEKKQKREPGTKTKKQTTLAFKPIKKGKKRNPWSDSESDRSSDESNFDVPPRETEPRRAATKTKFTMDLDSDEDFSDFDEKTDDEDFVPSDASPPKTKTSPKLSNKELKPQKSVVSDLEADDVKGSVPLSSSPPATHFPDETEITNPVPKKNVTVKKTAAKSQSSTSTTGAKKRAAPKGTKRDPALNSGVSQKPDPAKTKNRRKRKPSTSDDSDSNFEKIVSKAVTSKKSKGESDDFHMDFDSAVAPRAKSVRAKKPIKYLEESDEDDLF

In the case of `Ic1c(-c2ccccc2)sc2ccccc12`, the result in assay [1] and in assay [4] was inactive. The viability at 100 µM worked out at 87% in the assay on HepG2 [2], 111% with MCF7 [3] and 89% in the assay on HT-29 [5].

Take `CC[C@@]1(O)C(=O)OCc2c1cc1n(c2=O)Cc2cc3ccccc3nc2-1`: the result in assay [1] and in assay [4] was inactive.

As to `Cc1ccc(S(=O)(=O)n2c(-c3ccccc3)c(C#CCO[C@H]3CC[C@H](N)[C@H](C)O3)c3ccccc32)cc1`, the Activity in the assay with Nucleic Acid stood at 38.6%; with HepG2 [6], 100%; in the assay on MCF7 [14], 100%; in the assay on HT-29 [15], 100%. For the same compound, the IC50 in [7] stood at 17.5 µM; in [8], 4.9 µM; in the assay with Vero, 10.1 µM; in the assay on HepG2 [16] it was 9.5 µM; in the assay on MCF7 [17] it was 5.1 µM; in the assay with HT-29 [18] it was 5.4 µM. For the same compound, the result in [1] and in assay [4] was inactive. In addition, the viability at 25 µM in the assay on HepG2 [9], with MCF7 [11] and with HT-29 [12] was less than 1% each time. The figures for the inhibition in assay [10] and in assay [20] were 86.2% and 43.2%, respectively. The inhibition entry in assay [13] is “Active”. In addition, in [19], the inhibition entry is “inactive”.

As to `C[C@@H]1O[C@@H](OCC#Cc2c(-c3ccccc3)oc3ccccc23)C[C@H](N)[C@@H]1O`, the Activity with Nucleic Acid worked out at 62%; in the assay with HepG2 [6], 100%; with MCF7 [14], 100%; with HT-29 [15] it was 100%. The IC50 in [7] worked out at 16.7 µM; in assay [8] it was 4.8 µM; in the assay on Vero, 5.7 µM; with HepG2 [16], 3.2 µM; in the assay with MCF7 [17] it was 6.6 µM; with HT-29 [18], 5.2 µM. Besides, the outcome in assay [1] and in [4] was inactive. Moreover, the inhibition entry in [21] and in [19] was “inactive” each time. Moreover, the viability at 25 µM in the assay with HepG2 [9], in the assay with MCF7 [11] and in the assay with HT-29 [12] was less than 1% throughout. For the same compound, the inhibition in assay [10] amounted to 6.5%; in assay [20], 77.8%.

Consider `C[C@@H]1O[C@@H](OCC#Cc2c(-c3ccccc3)[nH]c3ccccc23)C[C@H](N)[C@H]1O`, for which the Activity in the assay on Nucleic Acid turned out to be 76.5%; in the assay with HepG2 [6], 100%; in the assay on MCF7 [14], 100%. Moreover, the viability at 25 µM in the assay on HepG2 [9] is less than 1%; in the assay on MCF7 [11] it was 2%; in the assay on HT-29 [12], 7%. In addition, the inhibition stood at 55.5% in assay [10] and 8.2% in assay [20]. In addition, the values for the IC50 with HepG2 [16], with MCF7 [17] and in the assay with HT-29 [18] were 16.2 µM, 17.3 µM and 19.3 µM, respectively. Further, the inhibition result in assay [19] was “inactive”.

For the compound `Cc1ccc(S(=O)(=O)n2c(-c3ccccc3)c(C#CCO[C@H]3C[C@H](N)[C@@H](O)[C@H](C)O3)c3ccccc32)cc1`, the Activity worked out at 49.7% in the assay on Nucleic Acid, 100% in the assay with HepG2 [6], 100% in the assay on MCF7 [14] and 100% with HT-29 [15]. Besides, the IC50 was 24.3 µM in [7]; 5.8 µM in [8]; 11.6 µM in the assay on Vero; 7.7 µM in the assay with HepG2 [16]; 4.7 µM in the assay on MCF7 [17]; 7.3 µM in the assay with HT-29 [18]. Further, the outcome in [1] and in assay [4] was inactive. For the same compound, the inhibition result in assay [21] and in assay [19] was “inactive” throughout. The viability at 25 µM in the assay on HepG2 [9], in the assay on MCF7 [11] and in the assay with HT-29 [12] was less than 1% throughout. Also, the inhibition is 103% in assay [10] and 92.8% in [20]. In addition, the inhibition result in assay [13] was “Active”.

On to `C[C@@H]1O[C@@H](OCC#Cc2c(-c3ccccc3)oc3ccccc23)C[C@H](N)[C@H]1O`, for which the Activity in the assay with Nucleic Acid came to 50.5%; in the assay with HepG2 [6] it was 100%; in the assay on MCF7 [14] it was 100%; in the assay on HT-29 [15] it was 100%. The IC50 in [7] is greater than 25 µM; in assay [8] it was 6.5 µM; in the assay on Vero, 10.6 µM; in the assay with HepG2 [16] it was 7.7 µM; in the assay on MCF7 [17], 5.4 µM; with HT-29 [18], 6.5 µM. Further, the viability at 25 µM in the assay on HepG2 [9], in the assay with MCF7 [11] and in the assay on HT-29 [12] was less than 1% throughout. For the same compound, the inhibition stood at 5.5% in assay [10] and 25.5% in assay [20].

Take `C[C@@H]1O[C@@H](OCC#Cc2c(-c3ccccc3)sc3ccccc23)C[C@H](N)[C@@H]1O`: the Activity in the assay on Nucleic Acid turned out to be 67.5%; in the assay with HepG2 [6], 100%; with MCF7 [14], 100%; in the assay on HT-29 [15] it was 100%. The IC50 in assay [7] was determined as 22.2 µM; in assay [8], 5.7 µM; with Vero it was 9.4 µM; with HepG2 [16], 6 µM; in the assay with MCF7 [17] it was 7.1 µM; in the assay with HT-29 [18] it was 2.6 µM. Also, the viability at 25 µM in the assay on HepG2 [9], in the assay with MCF7 [11] and in the assay on HT-29 [12] was less than 1% throughout. In addition, the inhibition was determined as 5.8% in assay [10] and 36.9% in [20].

The values above are taken from ChEMBL document CHEMBL1641417, “Cytotoxicity and topoisomerase I/II inhibition of glycosylated 2-phenyl-indoles, 2-phenyl-benzo[b]thiophenes and 2-phenyl-benzo[b]furans” (Bioorg Med Chem, 2011).
